Experimental data taken from publication PMC4814158 (MedChemComm, 2015).

Key:
Assay type in all cases: in vitro ADME
[1] = test system: Phase II conjugative enzymes; experiment: Phase II conjugation reactions; conditions: rat enzymes (printed: rat microsomes)
How it was run: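 Three rat liver S9 incubations in pH 7.4 phosphate at 37 °C, each with test compound 100 μM and MgCl2 1 mM. Glucuronidation used 2 mg/mL S9 activated with alamethicin on ice 15 min, plus UDPGA 5 mM. Sulfation used 2 mg/mL S9 plus PAPS 0.2 mM. Glutathione conjugation used 10 mg/mL S9 plus glutathione 0.2 mM. Parent loss by LC-MS/MS over 120 min.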

[2] = test system: uridine glucuronosyl transferases (UGTs); experiment: Glucuronide conjugation in human liver S9 with UDPGA; conditions: human liver S9 + UDP glucuronic acid, 2 h
[3] = test system: uridine glucuronosyl transferases (UGTs); experiment: Glucuronide conjugation in rat liver S9 with UDPGA; conditions: rat liver S9 + UDP glucuronic acid, 2 h
[4] = test system: glutathione-S-transferases (GSTs); experiment: Glutathione conjugation in rat liver S9; conditions: rat enzymes
How it was run: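 Rat liver S9 (10 mg/mL) in 0.1 M potassium phosphate, pH 7.4, with test compound 100 μM and MgCl2 1 mM (final), preincubated 5 min at 37 °C. Reaction started with glutathione 0.2 mM final. Controls: acetaminophen as positive, no-glutathione as negative. Samples taken over 0–120 min, quenched in cold methanol with internal standard. Parent measured by HILIC LC-MS/MS; % intact at 120 min vs time zero, mean ± %CV.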

[5] = test system: sulfotransferases (SULTs); experiment: Sulfoconjugation in rat liver S9 with PAPS; conditions: rat liver S9, 2 h
How it was run: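 Sulfotransferase reaction in rat liver S9 (2 mg/mL), 0.1 M potassium phosphate pH 7.4, with 1 mM MgCl2 and test compound at 100 μM final. After 5 min preincubation at 37 °C, PAPS was added to 0.2 mM. Controls: 7-hydroxycoumarin as positive, PAPS-free as negative. Aliquots to 120 min stopped with ice-cold methanol plus internal standard. LC-MS/MS of parent; percent intact relative to time zero.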

SMILES	stability towards Phase II conjugative enzymes (in words) [1]	formation of glutathione conjugates (in words) [4]	further results
CN[C@@H]1[C@H](O)[C@H](NC)[C@H]2O[C@]3(O)[C@H](O[C@@H]2[C@H]1O)O[C@H](C)C[C@H]3NC(=O)Cc1ccc(Cl)cn1 [Compound 1599]	complete stability		
CN[C@@H]1[C@H](O)[C@H](NC)[C@H]2O[C@]3(O)[C@H](O[C@@H]2[C@H]1O)O[C@H](C)C[C@H]3NC(=O)Cc1ccc(O)cn1 [Compound 1810]	complete stability		% parent compound remaining intact [2]: above 93%; % parent compound remaining intact [3]: above 93%
CN[C@@H]1[C@H](O)[C@H](NC)[C@H]2O[C@]3(O)[C@H](O[C@@H]2[C@H]1O)O[C@H](C)C[C@H]3NC(=O)Cc1cc(Cl)ccn1 [Compound 1544]		formed glutathione conjugates	
CN[C@@H]1[C@H](O)[C@H](NC)[C@H]2O[C@]3(O)[C@H](O[C@@H]2[C@H]1O)O[C@H](C)C[C@H]3NC(=O)Cc1ccc(F)cn1 [Compound 1445]	complete stability		
CN[C@@H]1[C@H](O)[C@H](NC)[C@H]2O[C@]3(O)[C@H](O[C@@H]2[C@H]1O)O[C@H](C)C[C@H]3NC(=O)Cc1cc(Cl)c(F)cn1 [Compound 1661]	complete stability		
CN[C@@H]1[C@H](O)[C@H](NC)[C@H]2O[C@]3(O)[C@H](O[C@@H]2[C@H]1O)O[C@H](C)C[C@H]3NC(=O)Cc1cc(Cl)c(C)cn1 [Compound 1666]		formed glutathione conjugates	sulfoconjugation (in words) [5]: no metabolism
CN[C@@H]1[C@H](O)[C@H](NC)[C@H]2O[C@]3(O)[C@H](O[C@@H]2[C@H]1O)O[C@H](C)C[C@H]3NC(=O)Cc1cc(Cl)c(OC)cn1 [Compound 1878]		formed glutathione conjugates	
